Compounds with a hit are over-represented: about 1.5% of the library has one in this group of screens.
APJ antag – APJ receptor antagonism; inhibition, % at 20 µM; CHO-K1 APJ beta-arrestin complementation, luminescence; AID 2521; hit rate 0.32% among 330,000;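 active = inhibition above about 40% at 20 µM, limit read from the data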;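 note: cells challenged with 10 nM apelin-13 agonist together with compound; plate controls were apelin-13 plus DMSO wells for no effect and DMSO wells lacking apelin-13 for full effect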
EBI2 block – blocks human EBI2 receptor beta-arrestin signaling | EBI2 beta-arrestin recruitment, luminescence, 7a,25-OHC stimulated | P32249 | AID 651636 | inhibition, % at 5 µM | hit rate 0.81% among 360,000; in the data active = inhibition above about 38%;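 note: enzyme fragment complementation signal reports receptor beta-arrestin coupling in cells; 0% = agonist plus DMSO wells and 100% = wells without agonist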
Target sequence (P32249 whole entry, looked up, the tested form may be a part): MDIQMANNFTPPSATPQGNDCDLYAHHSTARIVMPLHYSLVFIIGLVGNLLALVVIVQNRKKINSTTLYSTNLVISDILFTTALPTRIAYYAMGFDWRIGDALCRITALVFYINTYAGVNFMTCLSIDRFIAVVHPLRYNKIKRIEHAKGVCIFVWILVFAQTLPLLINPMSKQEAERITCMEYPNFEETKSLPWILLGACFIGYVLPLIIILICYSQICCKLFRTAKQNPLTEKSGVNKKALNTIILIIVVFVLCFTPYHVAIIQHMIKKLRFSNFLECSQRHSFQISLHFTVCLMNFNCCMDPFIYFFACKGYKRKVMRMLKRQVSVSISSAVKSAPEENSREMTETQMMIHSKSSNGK
APJ agonist – agonists of human APJ apelin receptor; hit rate 0.11% among 330,000; P35414; activation, % at 20 µM; CHO-K1 APJ PathHunter beta-arrestin, luminescence; 0% DMSO wells, 100% apelin;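 active = activation more than six SD over the plate average, tested at 20 µM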;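 note: 0% = DMSO alone and 100% = apelin-13 at 10 nM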
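Assay system: CHO-K1 cells stably expressing ProLink-tagged human APJ and arrestin–beta-gal acceptor. Compound dosing: 20 µM single point, 1% DMSO. Times: 16-18 h seeding, 90 min dark compound exposure, 60 min detection. Detection: beta-gal luminescence. Evaluation: APJ–arrestin association signal. Controls: negative DMSO alone, positive Apelin-13 at 10 nM.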
CCR6 antag – blocks CCL20-driven beta-arrestin recruitment at human CCR6; P51684; CHO-K1 CCR6 PathHunter beta-arrestin, luminescence, CCL20-stimulated; inhibition, % at 20 µM; hit rate 0.49% among 340,000; AID 493098;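 active = compounds whose inhibition of the agonist-driven luminescence signal at 20 µM reaches about 50%, limit read from the data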;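 note: cells stimulated with CCL20 at 14 nM final; plate controls were DMSO with CCL20 for no effect and DMSO without agonist for full effect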
CXCR6 inh – CXCR6 (human) receptor inhibition | CHO-K1 PathHunter CXCR6 beta-arrestin, luminescence | inhibition, % at 20 µM | hit rate 0.36% among 360,000 | AID 602244; in the data active = inhibition above about 34%, passing the limit was not always enough;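 note: antagonist mode with CXCL16 agonist at 10 nM final; 0% = 10 nM CXCL16 with DMSO and 100% = unstimulated wells without agonist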
Target sequence (O00574 whole entry, looked up): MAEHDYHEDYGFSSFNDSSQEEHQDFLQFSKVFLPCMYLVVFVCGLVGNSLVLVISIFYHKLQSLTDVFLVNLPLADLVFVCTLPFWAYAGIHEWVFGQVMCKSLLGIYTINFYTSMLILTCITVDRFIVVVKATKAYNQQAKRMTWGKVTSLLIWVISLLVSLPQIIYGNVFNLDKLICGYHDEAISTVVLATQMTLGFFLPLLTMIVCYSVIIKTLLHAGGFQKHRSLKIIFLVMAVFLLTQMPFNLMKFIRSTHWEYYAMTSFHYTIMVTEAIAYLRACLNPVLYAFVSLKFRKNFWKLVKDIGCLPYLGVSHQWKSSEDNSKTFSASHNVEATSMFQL
APJ ag confirm – APJ receptor agonism confirmation | shares compounds with APJ agonist | CHO-K1 APJ PathHunter beta-arrestin, luminescence | activation, % at 20 µM | hit rate 10% among 310;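 active = activation above 40%, taking the highest of four retests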;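 note: plate controls were DMSO wells for no effect and apelin-13 at 10 nM for full effect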
APJ antag confirm – confirmation of human APJ apelin receptor antagonists; shares compounds with APJ antag; APJ beta-arrestin recruitment, luminescence, antagonist mode; inhibition, % at 20 µM; hit rate 66% among 950; AID 2766; in the data active = inhibition above about 50%
CXCR6 confirm – confirmation of human CXCR6 receptor antagonists; shares compounds with CXCR6 inh; CHO-K1 CXCR6 PathHunter beta-arrestin, luminescence; inhibition, % at 20 µM; hit rate 65% among 700;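 active = mean inhibition over four retests above 40%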;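 note: receptor stimulated with 10 nM CXCL16 agonist; beta-galactosidase fragment complementation upon beta-arrestin recruitment to receptor; plate controls were CXCL16 plus DMSO for no effect and DMSO without CXCL16 for full effect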
EBI2 conf – confirmation of human EBI2 receptor antagonists. shares compounds with EBI2 block. EBI2 beta-arrestin luminescence, 7a,25-OHC antagonism. inhibition, % at 5 µM. hit rate 29% among 2,400;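 active = inhibition of at least 50%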
EBI2 agonist – counter-screen for EBI2 antagonists: EBI2 agonist activity; shares compounds with EBI2 block; EBI2-expressing cells, agonist mode, luminescence, 60 min; 0% vehicle, 100% 7α,25-dihydroxycholesterol control; activation, % at 5 µM; 2,400 tested, under 10 active; AID 652000;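 active = activation of at least 50%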
bGal cs – inhibits E. coli beta-galactosidase, counter-screen for EBI2 antagonists. shares compounds with EBI2 block. purified beta-galactosidase, luminescent Galacton Star, 15 min. inhibition, % at 5 µM. hit rate 1% among 2,400;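 active = replicate-average signal at least 3 plate SD below neutral wells, shown as high inhibition, flagging enzyme-inhibiting false positives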;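 note: 0% = DMSO wells with enzyme and 100% = wells lacking enzyme; higher means stronger loss of beta-gal luminescence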
Numbers without * were called inactive; . = no result shown.

SMILES	APJ antag	EBI2 block	APJ agonist	CCR6 antag	CXCR6 inh	CXCR6 confirm	others
CCOC(=O)[C@]12Cc3cc(Cl)ccc3[C@H]1N(C1CCCCC1)C(=O)c1cc(OC)ccc12	.	77*	.	.	42*	47*
COc1ccc(OCC(=O)N2CCN(C/C=C/c3ccccc3)CC2)cc1	-5	93*	2	10	-10	.	EBI2 conf=77*;EBI2 agonist=0;bGal cs=-8
COc1ccc(OC(=O)N(C)C[C@@H]2OCc3cnnn3CCCC(=O)N([C@H](C)CO)C[C@@H]2C)cc1	.	-6	.	.	90*	4
COC(=O)C1=C(c2ccc(OCc3ccccc3)cc2)C[C@@H]2CC[C@H]1N2C(=O)NCc1ccccc1OC	.	21	.	.	8	.
O=C(NN=Cc1ccc(N(CCCl)CCCl)cc1)c1cccnc1	.	4	.	21	1	.
COc1ccc(C(=O)C2CCCN(CCO)C2)c(C)c1 (configuration not stated)	111*	1	-2	-3	14	.	APJ antag confirm=26
COC(=O)C1=C(c2ccc(OCc3ccccc3)cc2)C[C@@H]2CC[C@H]1N2C(=O)NCc1ccc(OC)cc1	.	24	.	.	6	.
C=C1C(=O)O[C@@H]2C[C@@H](C)[C@@H]3C=CC(=O)[C@@]3(C)[C@@H](OC(=O)CC(=O)O[C@H]3[C@@H]4C(=C)C(=O)O[C@@H]4C[C@@H](C)[C@@H]4C=CC(=O)[C@]43C)[C@H]12	83*	51*	-9	98*	92*	100*	APJ antag confirm=115*
CCCCCCCCn1sccc1=O	26	61*	-4	105*	99*	105*
C=C1C(=O)O[C@@H]2C[C@@H](C)[C@@H]3C4OC4C(=O)[C@@]3(C)[C@@H](O)[C@H]12 (some centres not stated)	42*	42	2	29	34	.	APJ antag confirm=42
CCOC(=O)c1c(NS(=O)(=O)c2ccccc2)n(CCCOC)c2nc3ccccc3nc12	50*	8	-7	60*	18	.	APJ antag confirm=9
O=C(COc1ccc(Br)cc1)N1CCN(Cc2c[nH]c3ccccc23)CC1	15	81*	1	-5	-3	.	EBI2 conf=54*;EBI2 agonist=1;bGal cs=9
O=C1NC(=O)C(=Cc2ccc(-c3ccc(S(=O)(=O)N4CCOCC4)cc3)o2)C(=O)N1	-8	-3	9	-4	5	.
S=C(NCCc1ccccc1)N1Cc2cc(N3CCCCC3)ccc2-n2nncc2C1	.	18	.	.	-2	.
COC(=O)C1=C(C(=O)OC)SC2(S1)C(C(=O)OC)=C(C(=O)OC)Sc1c2ssc1=O	.	-12	.	86*	68*	56*
Cn1c(O)c(C2=NNC(c3ccc(Cl)cc3)C2)c(=O)n(C)c1=O (configuration not stated)	14	-6	-4	56*	34*	112*
CCCCCn1c(NC(=O)c2ccco2)c(C(=O)OCC)c2nc3ccccc3nc21	49*	20	-10	38	-4	.	APJ antag confirm=28
O=C1NC(=S)NC(=O)C1Cc1ccccc1O	.	1	.	8	-4	.
CN(C)CC(C(=O)Cc1ccccc1)c1ccccc1 (configuration not stated)	.	-26	.	-21	-6	.
COc1cc(/C=C/[N+](=O)[O-])ccc1OC(=O)c1cccnc1	59*	-11	4	82*	57*	63*	APJ antag confirm=72*
O=C(COc1ccccc1)N1CCN(C2CCCC2)CC1	12	25	-1	-9	-3	.
COc1ccc(OCC(=O)N2CCN(C3CCC(c4ccccc4)CC3)CC2)cc1 (configuration not stated)	17	85*	-3	6	6	.	EBI2 conf=63*;EBI2 agonist=0;bGal cs=-11
COc1ccc(C2CC(c3c(O)n(CCc4ccccc4)c(=O)[nH]c3=O)=NN2)cc1OC (configuration not stated)	4	0	-13	104*	90*	104*
CN1CC(C(=O)c2ccc(Cl)cc2)C(c2ccccc2F)C1 (configuration not stated)	7	8	-4	13	8	.
COc1ccc(-n2nc(C(=O)NCC(=O)N3CCC4(CC3)OCCO4)c3ccccc3c2=O)c(OC)c1	1	-1	1	-10	-9	.
SMILES	APJ antag	EBI2 block	APJ agonist	CCR6 antag	CXCR6 inh	CXCR6 confirm	others
CNc1cc(Cl)c2nonc2c1[N+](=O)[O-]	.	80*	.	98*	100*	103*
O=c1[nH]c2ccccc2n1C1CCN(C(CCc2ccccc2)c2nnnn2C2CCCCC2)CC1 (configuration not stated)	.	-2	.	.	3	.
CN1CCN(C(=O)COc2ccc(Oc3ccccc3)cc2)CC1	-19	-4	-1	7	5	.
Cc1cccc(OCC(=O)N2CCN(Cc3ccc4c(c3)OCO4)CC2)c1	10	26	-2	10	-2	.
O=C(COc1ccccc1)c1cn(Cc2ccccc2)c2ccccc12	-5	46*	-2	20	0	.	EBI2 conf=26;EBI2 agonist=-1;bGal cs=-14
Cc1ccc(CN2Cc3ccc(Br)cc3-n3nncc3C2)cc1	.	4	.	.	-6	.
COC(=O)C1=C(c2ccc(-c3ccccc3)c(F)c2)C[C@@H]2CC[C@H]1N2C(=O)N1CCC(O)CC1	5	1	-4	9	-2	.
CC(C)CCn1c(N)c(C(=O)NCc2cccs2)c2nc3ccccc3nc21	55*	16	-13	-10	1	.	APJ antag confirm=-3
Cc1cc(=O)oc2cc(OCC(=O)N3CCN(Cc4ccc5c(c4)OCO5)CC3)ccc12	11	10	-9	10	0	.
C[C@@]12CC[C@@H](c3cc4c(cc3C1)OCO4)N2c1ccccc1	.	15	.	.	.	.
CNc1ccc2oc(C[C@H]3O[C@@]4(CC[C@H]3C)O[C@H]([C@H](C)C(=O)c3ccc[nH]3)[C@H](C)C[C@H]4C)nc2c1C(=O)O	65*	20	2	55*	75*	69*	APJ antag confirm=61*
CC(C)(OOC1(c2ccccc2)NC(=O)c2ccccc21)c1ccccc1 (configuration not stated)	.	1	.	.	8	.
